Reference: ChEMBL document CHEMBL1143908, “Functionalized chalcones as selective inhibitors of P-glycoprotein and breast cancer resistance protein” (Bioorg Med Chem, 2008)
pIC50: −log10 of the molar value.

Legend:
[1] = molecular target: T1, ATP-dependent translocase ABCB1 (Homo sapiens, UniProt P08183); assay: Inhibition of human multidrug resistant gene Pgp expressed in MDCK2 cells assessed as calcein-AM accumulation at 10 uM after 40 mins; assay type: cell-based; parameters: scale not given: the % may be the effect or the level left; conditions: mdck-ii
T1 sequence (P08183 whole entry): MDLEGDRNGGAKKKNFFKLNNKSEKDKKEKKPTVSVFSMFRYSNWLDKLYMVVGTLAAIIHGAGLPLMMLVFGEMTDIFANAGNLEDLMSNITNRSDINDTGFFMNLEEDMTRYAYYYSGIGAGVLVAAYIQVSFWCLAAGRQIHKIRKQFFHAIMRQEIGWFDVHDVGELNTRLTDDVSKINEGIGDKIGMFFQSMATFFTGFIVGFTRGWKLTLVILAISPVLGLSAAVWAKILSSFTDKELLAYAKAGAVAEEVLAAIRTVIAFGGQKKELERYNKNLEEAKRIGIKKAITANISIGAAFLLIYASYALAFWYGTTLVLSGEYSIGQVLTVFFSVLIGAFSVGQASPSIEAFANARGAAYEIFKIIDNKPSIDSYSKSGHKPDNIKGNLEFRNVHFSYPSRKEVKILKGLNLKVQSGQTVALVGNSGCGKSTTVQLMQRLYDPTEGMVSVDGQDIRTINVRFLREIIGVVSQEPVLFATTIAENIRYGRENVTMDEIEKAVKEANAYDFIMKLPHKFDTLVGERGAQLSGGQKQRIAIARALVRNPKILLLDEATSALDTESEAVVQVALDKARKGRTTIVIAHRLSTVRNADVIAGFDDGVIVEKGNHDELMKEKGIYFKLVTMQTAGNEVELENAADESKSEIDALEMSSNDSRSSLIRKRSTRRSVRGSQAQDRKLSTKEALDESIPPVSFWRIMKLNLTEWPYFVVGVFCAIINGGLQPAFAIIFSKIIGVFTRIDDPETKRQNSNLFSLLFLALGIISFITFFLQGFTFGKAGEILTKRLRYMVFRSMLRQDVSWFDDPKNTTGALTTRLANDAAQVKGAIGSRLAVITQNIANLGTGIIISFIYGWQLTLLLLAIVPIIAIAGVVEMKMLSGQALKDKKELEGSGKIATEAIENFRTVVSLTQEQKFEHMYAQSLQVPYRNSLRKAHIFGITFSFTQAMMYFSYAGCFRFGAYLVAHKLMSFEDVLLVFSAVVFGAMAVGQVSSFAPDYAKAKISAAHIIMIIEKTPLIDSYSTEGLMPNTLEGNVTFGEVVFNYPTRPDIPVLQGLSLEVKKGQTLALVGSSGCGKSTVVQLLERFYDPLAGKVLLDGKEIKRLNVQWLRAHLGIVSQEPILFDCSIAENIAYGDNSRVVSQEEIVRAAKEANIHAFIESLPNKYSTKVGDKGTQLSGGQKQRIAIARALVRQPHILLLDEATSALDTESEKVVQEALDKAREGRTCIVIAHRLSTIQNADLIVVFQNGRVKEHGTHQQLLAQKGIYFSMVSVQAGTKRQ

[2] = molecular target: T2, Broad substrate specificity ATP-binding cassette transporter ABCG2 (Homo sapiens, UniProt Q9UNQ0); assay: Inhibition of human BCRP mediated mitoxantrone accumulation in mitoxantrone resistant MCF7 cells at 5 uM by flow cytometry; assay type: cell-based; parameters: scale not given: the % may be the effect or the level left; conditions: mcf7, 5 µM
T2 sequence (Q9UNQ0 whole entry): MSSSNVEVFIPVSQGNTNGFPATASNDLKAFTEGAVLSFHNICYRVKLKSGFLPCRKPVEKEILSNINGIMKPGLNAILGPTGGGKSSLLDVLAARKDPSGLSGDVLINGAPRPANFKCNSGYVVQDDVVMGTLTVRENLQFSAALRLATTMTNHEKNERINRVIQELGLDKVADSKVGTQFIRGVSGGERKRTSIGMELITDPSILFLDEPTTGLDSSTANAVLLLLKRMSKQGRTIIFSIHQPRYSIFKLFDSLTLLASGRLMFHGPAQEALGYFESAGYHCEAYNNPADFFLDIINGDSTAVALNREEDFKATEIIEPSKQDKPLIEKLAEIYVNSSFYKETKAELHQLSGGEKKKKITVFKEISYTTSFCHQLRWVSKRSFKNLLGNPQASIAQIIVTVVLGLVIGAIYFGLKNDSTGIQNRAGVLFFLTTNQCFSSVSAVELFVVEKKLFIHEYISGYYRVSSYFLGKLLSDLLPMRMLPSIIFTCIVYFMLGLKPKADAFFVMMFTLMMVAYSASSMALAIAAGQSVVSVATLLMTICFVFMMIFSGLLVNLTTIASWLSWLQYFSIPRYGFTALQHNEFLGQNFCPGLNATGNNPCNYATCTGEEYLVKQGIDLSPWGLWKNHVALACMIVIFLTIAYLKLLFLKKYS
In short: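 MCF-7/MX cells (selected in 250 nM mitoxantrone) trypsinized and resuspended at ~10^6 cells/ml in serum-free RPMI. Preincubated 15 min at 37 °C with compound (5 uM final) or vehicle (0.5% DMSO), then mitoxantrone 3 uM final added for 30 min. Stopped with ice-cold PBS and washed. Read by flow cytometry (488 nm excitation, 670 nm bandpass) as % area right of a marker set on MCF-7/WT autofluorescence (<5%). n = 4; FTC 10 uM as positive control.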

MCF7 [3] = assay: Antiproliferative activity against adriamycin resistant human MCF7 cells after 72 hrs by MTT assay; assay type: functional, cell-based; conditions: MCF7, 72 h
In short: (§1)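 MCF-7/WT and MCF-7/Adr cells (Adr line kept in medium with 10 uM doxorubicin; RPMI 1640, 10% FBS) exposed to compound for 72 h. MTT then added for 3 h, cells washed with PBS, and formazan dissolved in DMSO. Absorbance read at 590 nm, 3 determinations per concentration, IC50 derived from the concentration-response curve.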

[4] = molecular target: T1, ATP-dependent translocase ABCB1; assay: Inhibition of human multidrug resistant gene Pgp expressed in MDCK2 cells assessed as calcein-AM accumulation at 1 uM; assay type: cell-based; conditions: mdck-ii
In short: (§2)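 MDCKII/WT or human MDR1-transfected MDCKII/MDR1 cells (passages 8-17) seeded at 5.0 x 10^4 cells/well and cultured 24 h. Washed, then preincubated 30 min at 37 °C with compound in DMSO-HBSS (≤1% DMSO). Calcein-AM added to 2 uM final, and fluorescence (ex 485/em 535 nm) read every 10 min over 40 min. Accumulation taken at 40 min relative to untreated MDCKII/MDR1, or scaled to the WT-minus-MDR1 fluorescence difference.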

[5] = molecular target: T1, ATP-dependent translocase ABCB1; assay: Inhibition of human wild type gene Pgp expressed in MDCK2 cells assessed as calcein-AM accumulation at 1 uM; assay type: cell-based; conditions: mdck-ii; in short: as §2
P-gp (ABCB1), wild type = P-gp (ABCB1), wild type (Homo sapiens, UniProt P08183); assay: Inhibition of human wild type Pgp expressed in MDCK2 cells assessed as calcein-AM accumulation at 50 uM after 40 mins; assay type: cell-based, MDCK-II; conditions: MDCK2 cells expressing human wild type Pgp, probe calcein-AM; in short: as §2
P-gp (ABCB1), wild type, sequence (P08183 whole entry): as the sequence (P08183 whole entry) above

MCF7 [6] = assay: Antiproliferative activity against wild type human MCF7 cells after 72 hrs by MTT assay; assay type: functional, cell-based; conditions: MCF7, 72 h; in short: as §1
[7] = molecular target: T2, Broad substrate specificity ATP-binding cassette transporter ABCG2; assay: Inhibition of human BCRP mediated mitoxantrone accumulation in mitoxantrone resistant MCF7 cells at 10 uM by flow cytometry; assay type: cell-based; parameters: scale not given: the % may be the effect or the level left; conditions: mcf7, 10 µM
In short: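 MCF-7/MX cells are maintained in 250 nM mitoxantrone, then trypsinized, washed in ice-cold PBS and resuspended in serum-free RPMI 1640. They are pre-incubated 15 min at 37 °C with compound or vehicle (0.5% v/v DMSO), then exposed to mitoxantrone (3 uM final) for 30 min. Uptake is stopped with ice-cold PBS and cells are washed. Flow cytometry uses 488 nm excitation and a 670 nm filter. The read-out is % area beyond a marker set on MCF-7/WT autofluorescence (<5%).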

[8] = molecular target: T2, Broad substrate specificity ATP-binding cassette transporter ABCG2; assay: Inhibition of human BCRP mediated mitoxantrone accumulation in wild type MCF7 cells at 5 uM by flow cytometry; assay type: cell-based; parameters: scale not given: the % may be the effect or the level left; conditions: mcf7, 5 µM

Row | Structure (SMILES) | Activity [1] | also measured
1 | COc1ccc(/C=C/C(=O)c2ccc(OC)c(OC)c2OC)c(OC)c1 | 174% | 
2 | COc1ccc(C(=O)/C=C/c2ccc(Cl)cc2)c(OC)c1 | 101% | Activity [2]: 348.6%
3 | COc1ccc(/C=C/C(=O)c2ccc(OC)cc2OC)c(OC)c1 | 172% | 
4 | COc1ccc(/C=C/C(=O)c2ccc(N3CCNCC3)cc2)c(OC)c1 | 216% | pIC50 (MCF7 [3]): 4.67; Activity [4]: Active; Activity [5]: Active; Activity [2]: 188.4%
5 | O=C(/C=C/c1ccccc1Cl)c1ccc(N2CCNCC2)cc1 | 139% | 
6 | O=C(/C=C/c1ccc(Cl)cc1)c1ccc(N2CCCCC2)cc1 | 103% | 
7 | COc1cc(OC)c(C2CCN(C)CC2)cc1C(=O)/C=C/c1ccccn1 | 164% | 
8 | COc1ccc(C2CCN(C)CC2)cc1C(=O)/C=C/c1ccccc1 | 178% | 
9 | CCN1CCC(c2cc(C(=O)/C=C/c3ccccc3Cl)c(OC)cc2OC)CC1 | 280% | inhibition at 40 min, 50 µM (P-gp (ABCB1), wild type): > 100%; pIC50 (MCF7 [3]): 5.44; pIC50 (MCF7 [6]): 5.59; Activity [4]: Active; Activity [5]: Active
10 | CCN1CCC(c2cc(C(=O)/C=C/c3ccccc3)c(OC)cc2OC)CC1 | 256% | pIC50 (MCF7 [3]): 5.21; pIC50 (MCF7 [6]): 5.32; Activity [4]: Active; Activity [5]: Active
11 | CCN1CCC(c2cc(C(=O)/C=C/c3ccncc3)c(OC)cc2OC)CC1 | 151% | 
12 | COc1ccc(C(=O)/C=C/c2ccc(C(F)(F)F)cc2)c(OC)c1 | 103% | 
13 | O=C(/C=C/c1ccc(Cl)cc1)c1ccc(N2CCNCC2)cc1 | 135% | 
14 | COc1ccc(/C=C/C(=O)c2ccc(N3CCCCC3)cc2)c(OC)c1 | 178% | 
15 | O=C(/C=C/c1ccccc1)c1ccc(N2CCCCC2)cc1 | 112% | 
16 | COc1ccc2c3c([nH]c2c1)[C@H](C=C(C)C)N1C(=O)[C@@H]2CCCN2C(=O)[C@@H]1C3 [FUMITREMORGIN] |  | Activity [7]: 274.5%
17 | O=C1c2c(O)ccc(O)c2C(=O)c2c(NCCNCCO)ccc(NCCNCCO)c21 [MITOXANTRONE] |  | Activity [8]: 439.2%

Now from value to molecule, other results behind:

Row | Activity [1] | Structure (SMILES) | also measured
18 | 159% | COc1ccc(C(=O)/C=C/c2ccc(N3CCN(C)CC3)cc2)c(OC)c1 | 
19 | 117% | COc1cc(OC)c(C2CCN(C)CC2)cc1C(=O)/C=C/c1ccncc1 | 
20 | 170% | COc1cc(OC)c(C2CCN(C)CC2)cc1C(=O)/C=C/c1cccnc1 | 
21 | 107% | COc1cc(OC)c(N2CCN(C)CC2)cc1C(=O)/C=C/c1ccc(N2CCN(C)CC2)cc1 | 
22 | 247% | CCN1CCC(c2cc(C(=O)/C=C/c3ccc(Cl)cc3)c(OC)cc2OC)CC1 | 
23 | 120% | CCN1CCC(c2cc(C(=O)/C=C/c3ccc(N4CCN(C)CC4)cc3)c(OC)cc2OC)CC1 | 
24 | 102% | COc1cc(OC)c(C2CCN(C)CC2)cc1C(=O)/C=C/c1ccc(N2CCN(C)CC2)cc1 | 
25 | 176% | COc1cc(OC)c(N2CCN(C)CC2)cc1C(=O)/C=C/c1ccccc1 | 
26 | 118% | COc1cc(OC)c(C2CCN(C)CC2)c(O)c1C(=O)/C=C/c1ccc(N2CCN(C)CC2)cc1 | 
27 | 222% | COc1cc(OC)c(N2CCN(C)CC2)cc1C(=O)/C=C/c1ccccc1Cl | 
